Results taken from ChEMBL document CHEMBL3286116, “Synthesis, biological evaluation and structure-activity correlation study of a series of imidazol-based compounds as Candida albicans inhibitors” (Eur J Med Chem, 2014).
In brackets after ≈: the same amount, converted by molar mass.

What was measured:
Assay type in all cases: functional
Candida albicans [1] = assay: Antifungal activity against Candida albicans ATCC 90028 after 48 hrs by CLSI broth microdilution method; conditions: ATCC 90028, 48 h
Outline: (§1)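 Yeast CLSI broth microdilution (M27-A3). Compounds dissolved in DMSO at 100× the top test concentration, then diluted as serial two-fold dilutions in RPMI 1640 to final 0.125–64. Inoculum was 1.0–1.5 × 10^3 cells mL−1, incubated at 35 °C and read for growth at 48 h. MIC is the lowest concentration giving ≥50% growth inhibition versus growth control. Reported as the median of five replicates and as the geometric mean.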

Candida albicans [2] = assay: Antifungal activity against Candida albicans ATCC 20891 after 48 hrs by CLSI broth microdilution method; conditions: ATCC 20891, 48 h; outline: as §1
Candida albicans [3] = assay: Antifungal activity against Candida albicans PMC 1011 after 48 hrs by CLSI broth microdilution method; conditions: PMC 1011, 48 h; outline: as §1
Pichia kudriavzevii [4] = assay: Antifungal activity against Candida krusei DSM 6128 after 48 hrs by CLSI broth microdilution method; conditions: DSM 6128, 48 h; outline: as §1
Pichia kudriavzevii [5] = assay: Antifungal activity against Candida krusei PMC 0613 after 48 hrs by CLSI broth microdilution method; conditions: PMC 0613, 48 h; outline: as §1
Candida tropicalis [6] = assay: Antifungal activity against Candida tropicalis PMC 0910 after 48 hrs by CLSI broth microdilution method; conditions: PMC 0910, 48 h; outline: as §1
Candida tropicalis [7] = assay: Antifungal activity against Candida tropicalis DSM 11953 after 48 hrs by CLSI broth microdilution method; conditions: DSM 11953, 48 h; outline: as §1
Candida parapsilosis [8] = assay: Antifungal activity against Candida parapsilosis DSM 11224 after 48 hrs by CLSI broth microdilution method; conditions: Lodderomyces parapsilosis, DSM 11224, 48 h; outline: as §1
Candida parapsilosis [9] = assay: Antifungal activity against Candida parapsilosis ATCC 22019 after 48 hrs by CLSI broth microdilution method; conditions: Lodderomyces parapsilosis, ATCC 22019, 48 h; outline: as §1
Nakaseomyces glabratus [10] = assay: Antifungal activity against Candida glabrata PMC 0805 after 48 hrs by CLSI broth microdilution method; conditions: PMC 0805, 48 h; outline: as §1
Nakaseomyces glabratus [11] = assay: Antifungal activity against Candida glabrata PMC 0807 after 48 hrs by CLSI broth microdilution method; conditions: PMC 0807, 48 h; outline: as §1
Cryptococcus neoformans [12] = assay: Antifungal activity against Cryptococcus neoformans PMC 2123 after 72 hrs by CLSI broth microdilution method; conditions: PMC 2123, 72 h
Outline: (§2)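 Cryptococcus neoformans tested by CLSI broth microdilution in RPMI 1640, with serial two-fold dilutions from DMSO stocks at 100× the top concentration, final 0.125–64. Inoculum was 1.0–1.5 × 10^3 cells mL−1 at 35 °C, with growth read at 72 h. MIC is the lowest concentration with ≥50% growth inhibition versus control. Median of five replicates, plus geometric mean.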

Cryptococcus neoformans [13] = assay: Antifungal activity against Cryptococcus neoformans PMC 2136 after 72 hrs by CLSI broth microdilution method; conditions: PMC 2136, 72 h; outline: as §2
Cryptococcus neoformans [14] = assay: Antifungal activity against Cryptococcus neoformans PMC 2115 after 72 hrs by CLSI broth microdilution method; conditions: PMC 2115, 72 h; outline: as §2
Cryptococcus neoformans [15] = assay: Antifungal activity against Cryptococcus neoformans PMC 2103 after 72 hrs by CLSI broth microdilution method; conditions: PMC 2103, 72 h; outline: as §2
Cryptococcus neoformans [16] = assay: Antifungal activity against Cryptococcus neoformans PMC 2107 after 72 hrs by CLSI broth microdilution method; conditions: PMC 2107, 72 h; outline: as §2
Cryptococcus neoformans [17] = assay: Antifungal activity against Cryptococcus neoformans PMC 2102 after 72 hrs by CLSI broth microdilution method; conditions: PMC 2102, 72 h; outline: as §2
Cryptococcus neoformans [18] = assay: Antifungal activity against Cryptococcus neoformans DSM 11959 after 72 hrs by CLSI broth microdilution method; conditions: DSM 11959, 72 h; outline: as §2
Cryptococcus neoformans [19] = assay: Antifungal activity against Cryptococcus neoformans PMC 2111 after 72 hrs by CLSI broth microdilution method; conditions: PMC 2111, 72 h; outline: as §2
[20] = tested on: Trichophyton mentagrophytes; assay: Antifungal activity against Trichophyton mentagrophytes DSM 4870 after 72 hrs by CLSI broth microdilution method; conditions: DSM 4870, 72 h
Outline: (§3)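 Dermatophytes tested by CLSI broth microdilution for filamentous fungi (M38-A2). Serial two-fold dilutions of DMSO-dissolved compound in RPMI 1640, final 0.125–64. Inoculum was 0.4–5 × 10^4 CFU mL−1, incubated at 35 °C and read at 72 h. MIC80 is the lowest concentration giving ≥80% growth inhibition versus growth control. Median of five replicates, plus geometric mean.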

[21] = tested on: Trichophyton mentagrophytes; assay: Antifungal activity against Trichophyton mentagrophytes PMC 6515 after 72 hrs by CLSI broth microdilution method; conditions: PMC 6515, 72 h; outline: as §3
[22] = tested on: Trichophyton mentagrophytes; assay: Antifungal activity against Trichophyton mentagrophytes PMC 6531 after 72 hrs by CLSI broth microdilution method; conditions: PMC 6531, 72 h; outline: as §3
[23] = tested on: Trichophyton mentagrophytes; assay: Antifungal activity against Trichophyton mentagrophytes PMC 6509 after 72 hrs by CLSI broth microdilution method; conditions: PMC 6509, 72 h; outline: as §3
[24] = tested on: Trichophyton mentagrophytes; assay: Antifungal activity against Trichophyton mentagrophytes PMC 6503 after 72 hrs by CLSI broth microdilution method; conditions: PMC 6503, 72 h; outline: as §3
[25] = tested on: Trichophyton mentagrophytes; assay: Antifungal activity against Trichophyton mentagrophytes PMC 6552 after 72 hrs by CLSI broth microdilution method; conditions: PMC 6552, 72 h; outline: as §3
Nannizzia gypsea [26] = assay: Antifungal activity against Microsporum gypseum PMC 7303 after 72 hrs by CLSI broth microdilution method; conditions: PMC 7303, 72 h; outline: as §3
Nannizzia gypsea [27] = assay: Antifungal activity against Microsporum gypseum PMC 7331 after 72 hrs by CLSI broth microdilution method; conditions: PMC 7331, 72 h; outline: as §3
Nannizzia gypsea [28] = assay: Antifungal activity against Microsporum gypseum DSM 3824 after 72 hrs by CLSI broth microdilution method; conditions: DSM 3824, 72 h; outline: as §3
Candida albicans [29] = assay: Antifungal activity against Candida albicans ATCC 24433 after 48 hrs by CLSI broth microdilution method; conditions: ATCC 24433, 48 h; outline: as §1
Candida albicans [30] = assay: Antifungal activity against Candida albicans ATCC 3153 after 48 hrs by CLSI broth microdilution method; conditions: ATCC 3153, 48 h; outline: as §1
Candida albicans [31] = assay: Antifungal activity against Candida albicans ATCC 10231 after 48 hrs by CLSI broth microdilution method; conditions: ATCC 10231, 48 h; outline: as §1
Candida albicans [32] = assay: Antifungal activity against Candida albicans ATCC 76615 after 48 hrs by CLSI broth microdilution method; conditions: ATCC 76615, 48 h; outline: as §1
Candida albicans [33] = assay: Antifungal activity against Candida albicans ATCC 10261 after 48 hrs by CLSI broth microdilution method; conditions: ATCC 10261, 48 h; outline: as §1
Candida albicans [34] = assay: Antifungal activity against Candida albicans PMC 1040R after 48 hrs by CLSI broth microdilution method; outline: as §1
Candida albicans [35] = assay: Antifungal activity against Candida albicans PMC 1041R after 48 hrs by CLSI broth microdilution method; outline: as §1
Nakaseomyces glabratus [36] = assay: Antifungal activity against Candida glabrata PMC 0850R after 48 hrs by CLSI broth microdilution method; outline: as §1
Nakaseomyces glabratus [37] = assay: Antifungal activity against Candida glabrata PMC 0851R after 48 hrs by CLSI broth microdilution method; outline: as §1
Nakaseomyces glabratus [38] = assay: Antifungal activity against Candida glabrata PMC 0852R after 48 hrs by CLSI broth microdilution method; outline: as §1
Nakaseomyces glabratus [39] = assay: Antifungal activity against Candida glabrata PMC 0853R after 48 hrs by CLSI broth microdilution method; outline: as §1
Candida albicans [40] = assay: Antifungal activity against Candida albicans PMC 1042R after 48 hrs by CLSI broth microdilution method; outline: as §1

SMILES	MIC50 (Candida albicans [1])	MIC50 (Candida albicans [2])	MIC50 (Candida albicans [3])	MIC50 (Pichia kudriavzevii [4])	MIC50 (Pichia kudriavzevii [5])	MIC50 (Candida tropicalis [6])	MIC50 (Candida tropicalis [7])	MIC50 (Candida parapsilosis [8])	MIC50 (Candida parapsilosis [9])	MIC50 (Nakaseomyces glabratus [10])	MIC50 (Nakaseomyces glabratus [11])	MIC50 (Cryptococcus neoformans [12])	MIC50 (Cryptococcus neoformans [13])	MIC50 (Cryptococcus neoformans [14])	MIC50 (Cryptococcus neoformans [15])	MIC50 (Cryptococcus neoformans [16])	MIC50 (Cryptococcus neoformans [17])	MIC50 (Cryptococcus neoformans [18])	MIC50 (Cryptococcus neoformans [19])	MIC80 [20]	further results
O=C(Nc1ccc(N2CCN(c3ccc(Cl)cc3)CC2)cc1)O[C@H](Cn1ccnc1)c1ccc(F)cc1	32 µg/mL (≈ 61.5 µM)	32 µg/mL (≈ 61.5 µM)	32 µg/mL (≈ 61.5 µM)	2 µg/mL (≈ 3.85 µM)	1 µg/mL (≈ 1.92 µM)	32 µg/mL (≈ 61.5 µM)	16 µg/mL (≈ 30.8 µM)	2 µg/mL (≈ 3.85 µM)	4 µg/mL (≈ 7.69 µM)	2 µg/mL (≈ 3.85 µM)	4 µg/mL (≈ 7.69 µM)	2 µg/mL (≈ 3.85 µM)	2 µg/mL (≈ 3.85 µM)	2 µg/mL (≈ 3.85 µM)	1 µg/mL (≈ 1.92 µM)	1 µg/mL (≈ 1.92 µM)	2 µg/mL (≈ 3.85 µM)	1 µg/mL (≈ 1.92 µM)	1 µg/mL (≈ 1.92 µM)	128 µg/mL (≈ 246 µM)	MIC80 [21]: 128 µg/mL (≈ 246 µM); MIC80 [22]: 128 µg/mL (≈ 246 µM); MIC80 [23]: 128 µg/mL (≈ 246 µM); MIC80 [24]: 128 µg/mL (≈ 246 µM); MIC80 [25]: 128 µg/mL (≈ 246 µM); MIC80 (Nannizzia gypsea [26]): 64 µg/mL (≈ 123 µM); MIC80 (Nannizzia gypsea [27]): 128 µg/mL (≈ 246 µM); MIC80 (Nannizzia gypsea [28]): 128 µg/mL (≈ 246 µM); MIC50 (Candida albicans [29]): 64 µg/mL (≈ 123 µM); MIC50 (Candida albicans [30]): 64 µg/mL (≈ 123 µM); MIC50 (Candida albicans [31]): 32 µg/mL (≈ 61.5 µM); MIC50 (Candida albicans [32]): 32 µg/mL (≈ 61.5 µM); MIC50 (Candida albicans [33]): 64 µg/mL (≈ 123 µM)
OC(Cn1cncn1)(Cn1cncn1)c1ccc(F)cc1F [FLUCONAZOLE]	0.5 µg/mL (≈ 1.63 µM)	1 µg/mL (≈ 3.27 µM)	0.25 µg/mL (≈ 0.816 µM)	16 µg/mL (≈ 52.2 µM)	8 µg/mL (≈ 26.1 µM)	4 µg/mL (≈ 13.1 µM)	1 µg/mL (≈ 3.27 µM)	1 µg/mL (≈ 3.27 µM)	2 µg/mL (≈ 6.53 µM)	1 µg/mL (≈ 3.27 µM)	16 µg/mL (≈ 52.2 µM)	2 µg/mL (≈ 6.53 µM)	2 µg/mL (≈ 6.53 µM)	4 µg/mL (≈ 13.1 µM)	2 µg/mL (≈ 6.53 µM)	1 µg/mL (≈ 3.27 µM)	4 µg/mL (≈ 13.1 µM)	2 µg/mL (≈ 6.53 µM)	1 µg/mL (≈ 3.27 µM)	16 µg/mL (≈ 52.2 µM)	MIC80 [21]: 8 µg/mL (≈ 26.1 µM); MIC80 [22]: 4 µg/mL (≈ 13.1 µM); MIC80 [23]: 1 µg/mL (≈ 3.27 µM); MIC80 [24]: 2 µg/mL (≈ 6.53 µM); MIC80 [25]: 8 µg/mL (≈ 26.1 µM); MIC80 (Nannizzia gypsea [26]): 16 µg/mL (≈ 52.2 µM); MIC80 (Nannizzia gypsea [27]): 16 µg/mL (≈ 52.2 µM); MIC80 (Nannizzia gypsea [28]): 16 µg/mL (≈ 52.2 µM); MIC50 (Candida albicans [34]): 512 µg/mL (≈ 1670 µM); MIC50 (Candida albicans [35]): 32 µg/mL (≈ 104 µM); MIC50 (Nakaseomyces glabratus [36]): 32 µg/mL (≈ 104 µM); MIC50 (Nakaseomyces glabratus [37]): 128 µg/mL (≈ 418 µM); MIC50 (Nakaseomyces glabratus [38]): 16 µg/mL (≈ 52.2 µM); MIC50 (Nakaseomyces glabratus [39]): 32 µg/mL (≈ 104 µM); MIC50 (Candida albicans [40]): 16 µg/mL (≈ 52.2 µM); MIC50 (Candida albicans [29]): 0.5 µg/mL (≈ 1.63 µM); MIC50 (Candida albicans [30]): 16 µg/mL (≈ 52.2 µM); MIC50 (Candida albicans [31]): 2 µg/mL (≈ 6.53 µM); MIC50 (Candida albicans [32]): 0.5 µg/mL (≈ 1.63 µM); MIC50 (Candida albicans [33]): 4 µg/mL (≈ 13.1 µM)
